# Data from ChEMBL document CHEMBL4138266, “Lysine Analogue of Polymyxin B as a Significant Opportunity for Photodynamic Antimicrobial Chemotherapy” (ACS Med Chem Lett, 2018).
# The source made the active and inactive calls. The rule behind the calls is not given here.
# What was measured:
# [1] = test system: Staphylococcus aureus; assay: Photobactericidal activity against Staphylococcus aureus CIP76.25 irradiated with white light at 4.83 mW/cm2 for 20 hrs; format: functional; conditions: CIP76.25, light or radiation study
# Method in brief: (§1)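 Minimal bactericidal concentration (MBC) was determined in tryptic soy medium with log-phase bacteria at 37 °C. Plates were either kept in the dark or given 20 h of white light at 4.83 mW/cm². MBC was taken as the concentration killing 99.99% of bacteria, i.e. a 4-log reduction versus the untreated control.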
# [2] = test system: Staphylococcus aureus; assay: Bactericidal activity against Staphylococcus aureus CIP76.25 incubated for 30 mins under dark conditions; format: ADME, organism-based; conditions: 0.5 h
# Method in brief: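 S. aureus exposed to compound in PBS 1X for 30 min at 37 °C, then washed three times with PBS. The light arm was white LED irradiation at 4.83 mW/cm² (7 J/cm² = 24 min) at 37 °C. Survival was expressed as % of initial bacterial density.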
# [3] = test system: Pseudomonas aeruginosa; assay: Photobactericidal activity against Pseudomonas aeruginosa CIP76110 irradiated with white light at 4.83 mW/cm2 for 20 hrs; format: functional; conditions: CIP76110, light or radiation study; method in brief: as §1
# [4] = test system: Pseudomonas aeruginosa; assay: Bactericidal activity against Pseudomonas aeruginosa CIP76110 incubated for 30 mins under dark conditions; format: organism-based; conditions: 0.5 h; method in brief: as §1
# [5] = test system: Escherichia coli; assay: Photobactericidal activity against Escherichia coli CIP54.8T irradiated with white light at 4.83 mW/cm2 for 20 hrs; format: functional; conditions: light or radiation study; method in brief: as §1
# [6] = test system: Escherichia coli; assay: Bactericidal activity against Escherichia coli CIP54.8T incubated for 30 mins under dark conditions; format: organism-based; conditions: 0.5 h; method in brief: as §1
# [7] = test system: Staphylococcus aureus; assay: Photobactericidal activity against Staphylococcus aureus pretreated for 30 mins followed by compound wash out with subsequent irradiation with white light at 4.83 mW/cm2; format: functional, organism-based
# Method in brief: (§2)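 Bacteria were pre-incubated with conjugate in 1X PBS (P. aeruginosa at 1 µM), then washed three times with PBS. They were irradiated with white LED light (4.83 mW/cm²; 7 J/cm² corresponds to 24 min) at 37 °C. Survival, as % of initial density, was plotted against cumulative light fluence.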
# [8] = test system: Pseudomonas aeruginosa; assay: Photobactericidal activity against Pseudomonas aeruginosa pretreated for 30 mins followed by compound wash out with subsequent irradiation with white light at 4.83 mW/cm2; format: functional, organism-based; method in brief: as §2
# [9] = test system: Escherichia coli; assay: Photobactericidal activity against Escherichia coli pretreated for 30 mins followed by compound wash out with subsequent irradiation with white light at 4.83 mW/cm2; format: functional, organism-based; method in brief: as §2
# [10] = test system: Pseudomonas aeruginosa; assay: Photobactericidal activity against Pseudomonas aeruginosa assessed as PI-positive and PS-positive cell population at 1 uM incubated for 30 mins followed by 1 washing by propidium iodide staining based flow cytometry; format: functional
# Method in brief: (§3)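 Bacteria were incubated with 1 µM conjugate for 30 min at 37 °C, washed with saline, then stained with propidium iodide (0.01 mg/mL) to assess viability. Samples were analysed by flow cytometry. Q1 is the PI-positive (permeable membrane) population; Q2 is double positive for PI and photosensitizer fluorescence.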
# [11] = test system: Pseudomonas aeruginosa; assay: Photobactericidal activity against Pseudomonas aeruginosa assessed as live bacterial cells with membrane integrity loss at 1 uM incubated for 30 mins followed by 1 washing by propidium iodide staining based flow cytometry; format: functional; method in brief: as §3
# [12] = test system: Staphylococcus aureus; assay: Photobactericidal activity against Staphylococcus aureus at 1 uM after 30 mins by confocal laser scanning microscopy; format: functional, organism-based
# Method in brief: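 S. aureus inoculum was suspended in 1 µM conjugate for 30 min at 37 °C, washed three times with PBS, and imaged by confocal laser scanning microscopy at 100X to visualise bacteria-associated fluorescence.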
# [13] = test system: NHDF; assay: Cytotoxicity against human NHDF cells assessed as reduction in cell viability at 5 to 5000 nM irradiated with white light at 4.83 mW/cm2 for 2 hrs measured after 24 hrs by MTT assay; format: cell-based; conditions: 5 µM
# [14] = test system: NHDF; assay: Cytotoxicity against human NHDF cells assessed as reduction in cell viability at 5 to 5000 nM incubated under dark conditions for 2 hrs measured after 24 hrs by MTT assay; format: cell-based; conditions: 5 µM
# [15] = test system: Staphylococcus aureus; assay: Photobactericidal activity against Staphylococcus aureus assessed as dead bacteria with permeable membrane at 1 uM incubated for 30 mins followed by 1 washing by propidium iodide staining based flow cytometry; format: functional; method in brief: as §3
# [16] = test system: Staphylococcus aureus; assay: Photobactericidal activity against Staphylococcus aureus at 10 uM pretreated for 30 mins followed by compound wash out with subsequent irradiation with white light at 4.83 mW/cm2; format: functional, organism-based; method in brief: as §2
# [17] = test system: Escherichia coli; assay: Photobactericidal activity against Escherichia coli at 10 uM pretreated for 30 mins followed by compound wash out with subsequent irradiation with white light at 4.83 mW/cm2; format: functional, organism-based; method in brief: as §2
# [18] = test system: Pseudomonas aeruginosa; assay: Photobactericidal activity against Pseudomonas aeruginosa at 1 uM pretreated for 30 mins followed by compound wash out with subsequent irradiation with white light at 4.83 mW/cm2; format: functional, organism-based; method in brief: as §2
# [19] = test system: Staphylococcus aureus; assay: Photobactericidal activity against Staphylococcus aureus assessed as PI-positive and PS-positive cell population at 1 uM incubated for 30 mins followed by 1 washing by propidium iodide staining based flow cytometry; format: functional; method in brief: as §3
# [20] = test system: Staphylococcus aureus; assay: Photobactericidal activity against Staphylococcus aureus assessed as live bacterial population at 1 uM incubated for 30 mins followed by 1 washing by propidium iodide staining based flow cytometry; format: functional; method in brief: as §3
# [21] = test system: Staphylococcus aureus; assay: Photobactericidal activity against Staphylococcus aureus assessed as live bacterial cells with membrane integrity loss at 1 uM incubated for 30 mins followed by 1 washing by propidium iodide staining based flow cytometry; format: functional; method in brief: as §3
# [22] = test system: Pseudomonas aeruginosa; assay: Photobactericidal activity against Pseudomonas aeruginosa assessed as dead bacteria with permeable membrane at 1 uM incubated for 30 mins followed by 1 washing by propidium iodide staining based flow cytometry; format: functional; method in brief: as §3
# [23] = test system: Pseudomonas aeruginosa; assay: Photobactericidal activity against Pseudomonas aeruginosa assessed as live bacterial population at 1 uM incubated for 30 mins followed by 1 washing by propidium iodide staining based flow cytometry; format: functional; method in brief: as §3
# [24] = test system: Escherichia coli; assay: Photobactericidal activity against Escherichia coli assessed as dead bacteria with permeable membrane at 1 uM incubated for 30 mins followed by 1 washing by propidium iodide staining based flow cytometry; format: functional; method in brief: as §3
# [25] = test system: Escherichia coli; assay: Photobactericidal activity against Escherichia coli assessed as PI-positive and PS-positive cell population at 1 uM incubated for 30 mins followed by 1 washing by propidium iodide staining based flow cytometry; format: functional; method in brief: as §3
# [26] = test system: Escherichia coli; assay: Photobactericidal activity against Escherichia coli assessed as live bacterial population at 1 uM incubated for 30 mins followed by 1 washing by propidium iodide staining based flow cytometry; format: functional; method in brief: as §3
# [27] = test system: Escherichia coli; assay: Photobactericidal activity against Escherichia coli assessed as live bacterial cells with membrane integrity loss at 1 uM incubated for 30 mins followed by 1 washing by propidium iodide staining based flow cytometry; format: functional; method in brief: as §3
# [28] = test system: Staphylococcus aureus; assay: Photobactericidal activity against Staphylococcus aureus assessed as dead bacteria with permeable membrane at 1 uM incubated for 30 mins followed by 3 washings by propidium iodide staining based flow cytometry; format: functional; method in brief: as §3
# [29] = test system: Staphylococcus aureus; assay: Photobactericidal activity against Staphylococcus aureus assessed as PI-positive and PS-positive cell population at 1 uM incubated for 30 mins followed by 3 washings by propidium iodide staining based flow cytometry; format: functional; method in brief: as §3
# [30] = test system: Staphylococcus aureus; assay: Photobactericidal activity against Staphylococcus aureus assessed as live bacterial population at 1 uM incubated for 30 mins followed by 3 washings by propidium iodide staining based flow cytometry; format: functional; method in brief: as §3
# [31] = test system: Staphylococcus aureus; assay: Photobactericidal activity against Staphylococcus aureus assessed as live bacterial cells with membrane integrity loss at 1 uM incubated for 30 mins followed by 3 washings by propidium iodide staining based flow cytometry; format: functional; method in brief: as §3
# [32] = test system: Pseudomonas aeruginosa; assay: Photobactericidal activity against Pseudomonas aeruginosa assessed as dead bacteria with permeable membrane at 1 uM incubated for 30 mins followed by 3 washings by propidium iodide staining based flow cytometry; format: functional; method in brief: as §3
# [33] = test system: Pseudomonas aeruginosa; assay: Photobactericidal activity against Pseudomonas aeruginosa assessed as PI-positive and PS-positive cell population at 1 uM incubated for 30 mins followed by 3 washings by propidium iodide staining based flow cytometry; format: functional; method in brief: as §3
# [34] = test system: Pseudomonas aeruginosa; assay: Photobactericidal activity against Pseudomonas aeruginosa assessed as live bacterial population at 1 uM incubated for 30 mins followed by 3 washings by propidium iodide staining based flow cytometry; format: functional; method in brief: as §3
# [35] = test system: Pseudomonas aeruginosa; assay: Photobactericidal activity against Pseudomonas aeruginosa assessed as live bacterial cells with membrane integrity loss at 1 uM incubated for 30 mins followed by 3 washings by propidium iodide staining based flow cytometry; format: functional; method in brief: as §3
# [36] = test system: Escherichia coli; assay: Photobactericidal activity against Escherichia coli assessed as dead bacteria with permeable membrane at 1 uM incubated for 30 mins followed by 3 washings by propidium iodide staining based flow cytometry; format: functional; method in brief: as §3
# [37] = test system: Escherichia coli; assay: Photobactericidal activity against Escherichia coli assessed as PI-positive and PS-positive cell population at 1 uM incubated for 30 mins followed by 3 washings by propidium iodide staining based flow cytometry; format: functional; method in brief: as §3
# [38] = test system: Escherichia coli; assay: Photobactericidal activity against Escherichia coli assessed as live bacterial population at 1 uM incubated for 30 mins followed by 3 washings by propidium iodide staining based flow cytometry; format: functional; method in brief: as §3
# [39] = test system: Escherichia coli; assay: Photobactericidal activity against Escherichia coli assessed as live bacterial cells with membrane integrity loss at 1 uM incubated for 30 mins followed by 3 washings by propidium iodide staining based flow cytometry; format: functional; method in brief: as §3
smiles,measurement,setting,value
CCCCCCCC(=O)N[C@@H](CS)C(=O)N[C@H](C(=O)N[C@@H](CCN)C(=O)N[C@H]1CCNC(=O)[C@H]([C@@H](C)O)NC(=O)[C@H](CCN)NC(=O)[C@H](CCN)NC(=O)[C@H](CC(C)C)NC(=O)[C@@H](Cc2ccccc2)NC(=O)[C@H](CCN)NC1=O)[C@@H](C)O,MBC,[1],> 50 µM
same,MBC,[2],> 50 µM
same,MBC,[3],10 µM
same,MBC,[4],10 µM
same,MBC,[5],5 µM
same,MBC,[6],5 µM
CCCCCCCC(=O)N[C@@H](CSC1CC(=O)N(CCCCCC(=O)Nc2ccc(-c3c4nc(c(-c5cc[n+](C)cc5)c5ccc([nH]5)c(-c5cc[n+](C)cc5)c5nc(c(-c6cc[n+](C)cc6)c6ccc3[nH]6)C=C5)C=C4)cc2)C1=O)C(=O)N[C@H](C(=O)N[C@@H](CCN)C(=O)N[C@H]1CCNC(=O)[C@H]([C@@H](C)O)NC(=O)[C@H](CCN)NC(=O)[C@H](CCN)NC(=O)[C@H](CC(C)C)NC(=O)[C@@H](Cc2ccccc2)NC(=O)[C@H](CCN)NC1=O)[C@@H](C)O.[I-].[I-].[I-] (some centres undefined),Activity,[7],Active
same,Activity,[8],Active
same,MBC,[1],0.8 µM
same,MBC,[3],2.5 µM
same,MBC,[4],10 µM
same,MBC,[5],0.5 µM
same,MBC,[6],1.2 to 5 µM
same,Activity,[9],Active
same,Activity,[10],80%
same,Activity,[11],80%
same,Activity,[12],Active
same,Activity,[13],Non-Toxic
same,Activity,[14],Non-Toxic
CCCCCCCC(=O)N[C@@H](CSC1CC(=O)N(CCCCCC(=O)Nc2ccc(-c3c4nc(c(-c5cc[n+](C)cc5)c5ccc([nH]5)c(-c5cc[n+](C)cc5)c5nc(c(-c6cc[n+](C)cc6)c6ccc3[nH]6)C=C5)C=C4)cc2)C1=O)C(=O)N[C@H](C(=O)N[C@@H](CCCCN)C(=O)N[C@H]1CCNC(=O)[C@H]([C@@H](C)O)NC(=O)[C@H](CCCCN)NC(=O)[C@H](CCCCN)NC(=O)[C@H](CC(C)C)NC(=O)[C@@H](Cc2ccccc2)NC(=O)[C@H](CCCCN)NC1=O)[C@@H](C)O.[I-].[I-].[I-] (some centres undefined),Activity,[15],1.6%
same,MBC,[1],1.2 µM
same,MBC,[3],8 µM
same,MBC,[4],> 100 µM
same,MBC,[5],0.8 µM
same,MBC,[6],25 µM
same,Activity,[16],Active
same,Activity,[17],Active
same,Activity,[18],Active
same,Activity,[19],3.2%
same,Activity,[20],75.6%
same,Activity,[21],19.7%
same,Activity,[22],19.3%
same,Activity,[10],43.1%
same,Activity,[23],34.6%
same,Activity,[11],3%
same,Activity,[24],1.8%
same,Activity,[25],14%
same,Activity,[26],69.7%
same,Activity,[27],14.6%
same,Activity,[28],4.4%
same,Activity,[29],5.8%
same,Activity,[30],70.8%
same,Activity,[31],19%
same,Activity,[32],37.7%
same,Activity,[33],28.9%
same,Activity,[34],31.6%
same,Activity,[35],1.9%
same,Activity,[36],5.2%
same,Activity,[37],22.8%
same,Activity,[38],62.5%
same,Activity,[39],9.6%
same,Activity,[12],Active
same,Activity,[13],Non-Toxic
same,Activity,[14],Non-Toxic
